This note sets out measurements from ChEMBL document CHEMBL4017544 (J Med Chem, 2017).

Structures are written as SMILES. Active and inactive are the calls of the source.

Series [1] concerns the target Kelch-like ECH-associated protein 1 (Homo sapiens) (UniProt Q14145). In words: Inhibition of Keap1/Nrf2 (unknown origin) interaction transfected in HEK293 cells assessed as upregulation of NQO1 mRNA expression at 200 to 1000 nM after 48 hrs by quantitative RT-PCR analysis. It counts as cell-based. The method, boiled down:
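HEK293 cells (ATCC; high-glucose DMEM, 10% FBS) were treated in triplicate for 48 h. For the reporter read-out, cells were transfected with an ARE-dependent luciferase plasmid and luciferase activity was measured. For mRNA, total RNA was extracted with TRIzol and reverse transcribed, and target transcripts were quantified by qRT-PCR relative to GAPDH using the 2−ΔΔCt method. Three independent experiments, mean ± SD.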

In series [2] the target is T1, Inhibitor of nuclear factor kappa-B kinase subunit beta (Homo sapiens) (UniProt O14920).
T1 sequence (whole entry): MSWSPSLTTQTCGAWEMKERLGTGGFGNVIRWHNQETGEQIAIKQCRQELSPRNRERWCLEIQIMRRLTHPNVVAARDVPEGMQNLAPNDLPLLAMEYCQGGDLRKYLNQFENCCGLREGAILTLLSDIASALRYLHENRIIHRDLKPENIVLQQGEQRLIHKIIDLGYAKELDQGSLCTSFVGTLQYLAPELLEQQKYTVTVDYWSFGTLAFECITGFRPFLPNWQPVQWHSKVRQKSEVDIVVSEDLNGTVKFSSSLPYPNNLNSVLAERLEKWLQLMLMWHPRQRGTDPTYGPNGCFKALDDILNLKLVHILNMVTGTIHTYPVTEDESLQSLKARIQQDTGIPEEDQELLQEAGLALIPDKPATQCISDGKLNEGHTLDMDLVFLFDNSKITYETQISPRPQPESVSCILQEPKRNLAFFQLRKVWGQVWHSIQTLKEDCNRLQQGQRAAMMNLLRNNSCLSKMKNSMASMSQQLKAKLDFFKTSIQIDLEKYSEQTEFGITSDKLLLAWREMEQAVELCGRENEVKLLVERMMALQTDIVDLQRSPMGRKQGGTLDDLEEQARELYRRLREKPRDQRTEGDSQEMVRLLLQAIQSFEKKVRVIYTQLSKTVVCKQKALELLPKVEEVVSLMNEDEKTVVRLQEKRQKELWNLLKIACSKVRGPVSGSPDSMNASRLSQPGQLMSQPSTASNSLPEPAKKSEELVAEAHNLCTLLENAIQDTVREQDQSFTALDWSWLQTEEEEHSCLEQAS
The series can be described thus: Inhibition of IKKbeta (unknown origin) transfected in HEK293 cells assessed as TNFalpha-induced NFkappaB activation at 200 to 1000 nM administered 6 hrs after TNFalpha stimulation measured for 24 hrs by NFkappaB-driven luciferase reporter gene assay. It counts as cell-based. The method in brief:
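HEK293 cells transfected with an NF-κB-driven luciferase reporter, stimulated with TNF-α and treated in triplicate; luciferase read with a dual-luciferase system.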

The test system of series [3] is Mus musculus. In words: Toxicity in db/db mouse assessed as effect on water consumption at 0.65 mg/kg, ip administered trice per week for 12 consecutive weeks measured every other day. To be noted: in vivo. It counts as organism-based. The method, boiled down:
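Male db/db mice (8 weeks old, specific pathogen-free, normal chow and filtered water ad libitum) were randomized and dosed i.p. three times weekly for 12 consecutive weeks; vehicle was 5% Tween-80 in 0.9% saline. Body weight and food and water consumption were recorded every other day.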

The nature of series [4]: Half life in Sprague-Dawley rat at 10 mg/kg, iv measured up to 24 hrs by LC-MS/MS analysis. It counts as ADME, organism-based. To be noted: in vivo. The method in brief: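 Rats dosed intravenously at 10 mg/kg; blood drawn from suborbital vein at 0, 2, 5, 15, 30, 60 min and 1.5, 2, 4, 6, 8, 12, 24 h; plasma levels by LC-MS/MS; parameters from concentration–time profiles, mean ± SD, n = 3.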

For the next series, the system named is H9c2. The series can be described thus: Cytotoxicity against rat H9c2 cells assessed as reduction in cell viability after 24 hrs by MTT assay. As to conditions: H9c2, 24 h. The class given is cell-based. The method, boiled down: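 HEK293 or H9C2 cells grown in high-glucose DMEM with 10% FBS, exposed to compound for 24 h; viability by MTT, IC50 calculated.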
Background: Tetrazolium dyes change colour on reduction, which living cells bring about.

Series [5] can be described thus: Acute toxicity in ip dosed ICR mouse assessed as lethality administered daily for 7 days. To be noted: in vivo. It counts as organism-based. The method, boiled down: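 Intraperitoneal dosing of ICR mice once daily for 7 days, with top doses up to 600 or 1000 mg/kg depending on the compound. Lethality was recorded and expressed as an LD50 (mg/kg).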
In series [6] the target is T1, Inhibitor of nuclear factor kappa-B kinase subunit beta (Homo sapiens). The series can be described thus: Inhibition of IKKbeta (unknown origin) transfected in HEK293 cells assessed as reduction in TNFalpha-induced upregulation of COX2 protein expression at 200 to 1000 nM administered 6 hrs after TNFalpha stimulation measured for 24 hrs by Western blot method. It counts as cell-based. The method, boiled down:
(§1)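 HEK293 cells pretreated with TNF-α (10 ng/mL) for 6 h, then given compound at 200 or 1000 nM for 24 h, in triplicate; nuclear and cytosolic p65, iNOS and COX2 protein by western blot; mean ± SD from three experiments.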
(Immunoblotting shows a protein as a band on a membrane.)

Series [7] has the same target. In words: Inhibition of IKKbeta (unknown origin) transfected in HEK293 cells assessed as reduction in TNFalpha-induced upregulation of iNOS protein expression at 200 to 1000 nM administered 6 hrs after TNFalpha stimulation measured for 24 hrs by Western blot method. The class given is cell-based. The method in brief:
as §1

The target in series [8] is Kelch-like ECH-associated protein 1 (Homo sapiens) (UniProt Q14145). The series can be described thus: Inhibition of Keap1/Nrf2 (unknown origin) interaction transfected in HEK293 cells assessed as increase in cytosolic NQO1 levels at 200 to 1000 nM after 48 hrs by Western blot analysis. The class given is cell-based. The method in brief:
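HEK293 cells grown in high-glucose DMEM with 10% FBS were treated in triplicate at 200 or 1000 nM for 48 h. Nuclear and cytosolic Nrf2, HO-1 and cytoplasmic NQO1 were measured by western blot with specific antibodies, with TBP and β-actin among the probed proteins. The nuclear/cytosolic Nrf2 ratio was derived from these blots. Three independent experiments, mean ± SD.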

Series [9] concerns the target T1, Inhibitor of nuclear factor kappa-B kinase subunit beta (Homo sapiens). In words: Inhibition of IKKbeta (unknown origin) transfected in HEK293 cells assessed as reduction in TNFalpha-induced upregulation of MCP1 mRNA expression at 200 to 1000 nM administered 6 hrs after TNFalpha stimulation measured for 24 hrs by quantitative RT-PCR method.
In series [10] the test system is Mus musculus. The series can be described thus: Renoprotective activity in db/db mouse assessed as reduction in mesangial expansion at 1 to 2 mg/kg, ip administered trice per week for 12 consecutive weeks measured at 11 weeks post dose by TEM microscopic analysis. It counts as functional, organism-based. The method in brief: (§2)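 Male db/db mice (8 weeks old) were dosed i.p. three times weekly for 12 weeks in 5% Tween-80/0.9% saline, n = 6. Kidney tissue was fixed in 3% glutaraldehyde, cut into 80 nm ultrathin sections and examined by TEM. GBM thickness was measured at 30 random locations from three sections per kidney and averaged per mouse.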

Series [11] relates to Mus musculus. The series can be described thus: Renoprotective activity in db/db mouse assessed as reduction in loss of foot processes at 1 to 2 mg/kg, ip administered trice per week for 12 consecutive weeks measured at 11 weeks post dose by TEM microscopic analysis. The class given is functional, organism-based. The method, boiled down: as §2

Chain of Kelch-like ECH-associated protein 1 (Homo sapiens) (Q14145 whole entry): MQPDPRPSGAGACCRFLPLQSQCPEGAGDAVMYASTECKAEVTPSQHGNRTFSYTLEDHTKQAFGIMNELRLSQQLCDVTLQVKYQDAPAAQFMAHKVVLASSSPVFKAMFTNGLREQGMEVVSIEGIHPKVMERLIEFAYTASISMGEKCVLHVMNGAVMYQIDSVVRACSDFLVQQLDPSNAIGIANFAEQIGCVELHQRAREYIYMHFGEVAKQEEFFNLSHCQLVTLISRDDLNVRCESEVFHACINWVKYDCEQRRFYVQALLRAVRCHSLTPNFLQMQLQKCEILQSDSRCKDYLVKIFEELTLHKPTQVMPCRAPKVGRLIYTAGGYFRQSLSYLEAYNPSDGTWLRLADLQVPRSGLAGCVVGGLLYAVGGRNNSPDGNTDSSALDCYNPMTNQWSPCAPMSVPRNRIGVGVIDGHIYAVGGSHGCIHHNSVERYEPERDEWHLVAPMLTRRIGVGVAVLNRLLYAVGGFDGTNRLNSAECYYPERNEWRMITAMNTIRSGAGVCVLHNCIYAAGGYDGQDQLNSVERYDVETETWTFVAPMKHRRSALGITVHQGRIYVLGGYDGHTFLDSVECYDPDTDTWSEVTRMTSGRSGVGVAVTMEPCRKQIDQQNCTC

On to `COC(=O)[C@]12CCC(C)(C)C[C@H]1[C@H]1C(=O)C=C3[C@@]4(C)C=C(C#N)C(=O)C(C)(C)[C@@H]4CC[C@@]3(C)[C@]1(C)CC2` [BARDOXOLONE METHYL], for which the inhibition result in series [1], in series [2], in series [6], in [7], in series [8] and in [9] was “Active” each time. For the same compound, in the series with Mus musculus [3], the Activity entry is listed as “Non-Toxic”. For the same compound, the half-life (usually the time needed for the level to fall by half in the phase considered) in [4] was 4.41 h. Also, the IC50 (commonly the point on the concentration scale where inhibition reaches its midpoint) in the series with H9c2 was 5.2 µM. Besides, the LD50 (usually the dose expected to kill half of the subjects tested) at 168 h in series [5] came out at 425 mg/kg.
Take `COC(=O)[C@@H](N)CCC(=O)Nc1ccc(COC2=C(C#N)[C@H](O)[C@]3(C)C4=CC(=O)[C@@H]5[C@@H]6CC(C)(C)CC[C@]6(C(=O)OC)CC[C@@]5(C)[C@]4(C)CC[C@H]3C2(C)C)cc1`: the inhibition result in series [1], in series [2], in series [6], in [7] and in series [9] was “Active” throughout. The result in the series with Mus musculus [10] and in the series on Mus musculus [11] was Active. Moreover, in series [4], the half-life was 1.31 h. Besides, the IC50 in the series on H9c2 came to 112 µM. In addition, in series [5], the LD50 at 168 h came out at 886 mg/kg.
